# The list is not random: actives were taken first. Their share in the collection is about 2%.
# SENP1 FRET inh: blocks the human SENP1 SUMO protease catalytic domain; Q9P0U3; recombinant SENP1 catalytic domain, CyPet-SUMO1-YPet FRET cleavage; inhibition, % at 10 µM; hit rate 0.21% among 360,000;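 active = inhibition at least 30% at 10 µM, raw YFP signal under a set limit, fluorescence ratio 0.5 to 1.5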;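 also: 0% = enzyme with DMSO and 100% = no enzyme wells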
#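 Assay system – human recombinant His6-tagged SENP1 catalytic domain enzyme · Input – SENP1 enzyme, 20 pM final · Buffer or medium – Tris pH 8 buffer plus EDTA, NaCl, BME, BSA, NP40, catalase · Schedule – 50 min reaction at room temperature · Technique – FRET read of cyan and yellow fluorescence · Control set – no-enzyme wells low, DMSO-plus-enzyme wells high control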
# Rpn11 inh: inhibitors of human proteasome Rpn11; O00487; inhibition, % at 20 µM; hit rate 0.59% among 360,000; human 26S proteasome, Ub4-pepOG fluorescence polarization; 20S core pre-blocked with epoxomicin; AID 588493;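 active = inhibition at 20 µM, scaled to each plate's controls, above about 33%, limit read from the data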
# CSN deneddyl inh: inhibitors of human CSN-mediated cullin deneddylation. hit rate 0.38% among 360,000. inhibition, % at 12.5 µM. AID 651999. Purified CSN, SCF-Nedd8-OG deneddylation, fluorescence polarization;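 active = pattern-corrected inhibition above about 35%, with an unprinted fluorescence ratio check between 0.5 and 1.5, limit read from the data, passing the limit was not always enough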;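 also: 0% = enzyme with substrate and 100% = substrate without enzyme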
#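 Assay system: HEK293T-derived human Csn5 enzyme; quantity: 0.24 nM enzyme; medium: Tris/NaCl/DTT buffer, pH 7.5; also added: substrate SCFSkp2-Nedd8OG, 10 nM; doses: 12.5 µM compound; schedule: 90 min reaction at room temperature; signal: FP; read-out: % inhibition of substrate cleavage by Csn5; benchmarks: substrate-only high control, full reaction low control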
# ATG4B inhibitor: blocks human ATG4B protease cleavage of LC3 substrate | ATG4B cleavage of LC3-PLA2, NBD-HPC fluorescence, 1 h | inhibition, % at 8.33 µM | hit rate 0.51% among 340,000; in the data active = inhibition above about 40%
# HNF4A DNA FP: change in binding of human HNF4 alpha to DNA; HNF4a-FITC DNA binding, fluorescence polarization, 1 h; P41235; activity change, % at 10 µM; hit rate 0.3% among 360,000; AID 1224865; in the data active = activity change above about 30%, passing the limit was not always enough
# Target sequence (P41235 whole entry, looked up): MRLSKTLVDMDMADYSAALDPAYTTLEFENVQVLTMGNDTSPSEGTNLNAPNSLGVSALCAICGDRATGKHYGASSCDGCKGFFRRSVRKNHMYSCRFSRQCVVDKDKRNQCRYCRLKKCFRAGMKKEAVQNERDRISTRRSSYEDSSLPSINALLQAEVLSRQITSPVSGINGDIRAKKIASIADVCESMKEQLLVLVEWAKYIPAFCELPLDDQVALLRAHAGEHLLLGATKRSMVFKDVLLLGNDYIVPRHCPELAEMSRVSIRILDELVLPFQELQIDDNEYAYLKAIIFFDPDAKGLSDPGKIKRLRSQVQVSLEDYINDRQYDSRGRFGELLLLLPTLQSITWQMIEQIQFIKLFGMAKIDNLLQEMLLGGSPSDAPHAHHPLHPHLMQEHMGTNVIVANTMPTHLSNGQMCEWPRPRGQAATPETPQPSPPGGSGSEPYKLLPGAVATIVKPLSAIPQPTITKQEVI
# TPT1 inh: blocks Candida albicans tRNA 2'-phosphotransferase | inhibition, % at 5 µM | recombinant caTPT1, FP RNA substrate dephosphorylation | hit rate 0.81% among 300,000;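 active = inhibition above the mean of all tested compounds plus 3 SD, set per screening campaign, cut at about 24% in these data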;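 also: plate controls were DMSO alone for no effect and ferristatin control at 100 nM for full effect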
# * hit, by the source's call; nt = no result given; ! = not active in a repeat.
SMILES,SENP1 FRET inh,Rpn11 inh,CSN deneddyl inh,ATG4B inhibitor,HNF4A DNA FP,TPT1 inh
CN(c1ccccc1)S(=O)(=O)c1ccc(Cl)c(C(=O)NCc2ccccc2CN2CCCC2)c1,1,6,-6,8,2,nt
CN(C)c1ccc2nc3c(=O)[nH]c(=O)nc-3n(CC(O)C(O)C(O)CO)c2c1 (stereo not given),60*,20,-72,-10,19,-78
Cc1cccc(C)c1-n1nnnc1C(c1ccnc2ccccc12)N1CCN(C/C=C/c2ccccc2)CC1 (stereo not given),-2,4,3,nt,-3,nt
O=C(NC1CCN(C(=S)NCc2ccco2)CC1)NC12CC3CC(CC(C3)C1)C2,-20,4,6,3,43*,1
CCN1CCN(Cc2ccc(NC(=O)c3cc(NC(=O)c4nccnc4N)cc(OC)c3)cc2C(F)(F)F)CC1,-6,3,-5,-20,6,-1
COc1ccc(-n2nc(C(=O)Nc3ccc(OC)c(OC)c3)c3c4ccccc4n(C)c3c2=O)cc1,3,-2,48*,-9,-2,-2
c1ccc(CSCc2cn3ccsc3n2)cc1,-3,-2,-2,-2,0,-1
NC(=O)CC(NC(=O)Cc1ccc(Br)cc1)c1ccc(NC2CCCCCCC2)c([N+](=O)[O-])c1 (stereo not given),4,nt,28,-3,44,nt
Cc1ccc(Sc2ccc(N)cn2)cc1,-1,5,45*,-3,5,1
COCCN1C(=O)COc2ccccc2C1C(=O)NC1CCCCC1 (stereo not given),1,nt,-5,nt,1,nt
C=CC(=O)Nc1ccc(Nc2nc(NC3CCC(N(C)C)CC3)nc3c2ncn3C(C)C)cc1 (stereo not given),0,2,37*,-11,18,nt
CN(CC(=O)Nc1ccc(F)c(F)c1F)C(=O)Cc1ccc(S(=O)(=O)N2CCOCC2)s1,0,3,4,1,0,nt
O=c1c2ccccc2nc(SCc2nnc(-c3ccccc3Br)o2)n1-c1ccccc1,1,7,4,45*,-2,2
CN1CCN(NC(=O)c2cn(-c3ccccc3)nc2-c2cccc(Br)c2)CC1,0,2,-1,-5,46*,-6
CCc1nc2c(OCCc3cccc(OC)c3)cccn2c1N(C)C(=O)c1ccc(OC)cc1,1,5,4,nt,4,nt
Cc1ccc(-c2cnc(C(O)c3ccc(Cl)c(Cl)c3)[nH]2)cc1 (stereo not given),-1,-2,6,nt,-4,nt
Oc1c(C=C2N=c3ccccc3=N2)sc(=S)n1-c1ccc(F)cc1,7,25,-5,-3,39*!,19
Cc1cccc(C(=O)NC2CCN(C(=S)NCc3ccco3)CC2)c1,-1,-9,5,-17,2,-1
CCn1cc(CNC(=O)/C=C/c2cnn(C)c2)c(C)n1,4,-1,-1,-8,45*,-1
CC(C)(C)NC(=O)Cn1c(SCC(=O)N2CCCCCC2)nc2ccccc21,-2,-8,-4,-3,32*,-2
CC(C)CC1C(=O)N(Cc2cn(CCC3OCCCO3)nn2)CCS(=O)(=O)N1Cc1ccc(-c2cccc(N(C)C)c2)cc1 (stereo not given),2,3,0,nt,0,nt
O=c1[nH]c2ccccc2nc1/C=C/c1ccc(O)cc1,-27,nt,6,-7,36*,nt
O=C(Nc1cccc(-c2nc3cccnc3s2)c1)C1c2ccccc2Oc2ccccc21,0,34,76*,-6,47*,nt
N#CC1=C(N)SC(N)=C(C#N)C1c1ccoc1,nt,nt,nt,nt,nt,32*
CCOC(=O)c1ccc(-n2c(CCC(=O)O)ccc2-c2ccc(F)cc2)cc1,-10,9,42*,8,2,5
SMILES,SENP1 FRET inh,Rpn11 inh,CSN deneddyl inh,ATG4B inhibitor,HNF4A DNA FP,TPT1 inh
O=C(C[C@H]1C/C=C\CC[C@@H](Cc2ccc(F)cc2)C(=O)O[C@@H](c2ccccc2)CNC1=O)N[C@@H](CO)Cc1ccccc1,0,3,4,-15,2,nt
CCOC(=O)C1=CCN(S(=O)(=O)c2cccc(Cl)c2)C1c1ccc(F)cc1 (stereo not given),2,4,5,nt,1,nt
COc1cc2nc(N3CCNCC3)nc(N)c2cc1OC,2,38,116*,-10,53,-2
Cc1ccc(NC(=O)CSc2nnc(COc3ccccc3F)n2N)cc1S(=O)(=O)N1CCOCC1,2,5,-1,-5,-4,nt
COc1ccc2[nH]c(=O)c(CN(C3CCCCC3)C(c3nnnn3Cc3ccco3)C(C)C)cc2c1 (stereo not given),-17,nt,19,-3,54*,57*
COc1ccc(NC(=O)Nc2ccc3c(c2)C(=O)N([C@H](C)CO)C[C@H](C)[C@@H](CN(C)C(=O)Nc2c(C)noc2C)O3)cc1,2,-3,-4,2,4,nt
O=C(Nc1ccccc1C(F)(F)F)NC1(C(=O)N2CCOCC2)CCCCC1,-66,nt,43*,8,-22,nt
CCc1ccc(N=C2NC(=O)/C(=C/c3cc(OC)c(OC)c(OC)c3)S2)cc1,-12,-6,-1,5,3,-2
Cc1cc(C)c(C#N)c(SCC(=O)c2ccccc2)n1,-17,-2,4,-3,2,0
Cc1csc(=O)n1CC(=O)Nc1nc2ccccc2s1,-1,2,6,-9,6,nt
COc1ccc(C2=NN(C(=O)CCC(=O)O)C(c3cccs3)C2)cc1 (stereo not given),-1,5,3,-2,2,0
c1nc(NC2CCCCC2)c2[nH]cnc2n1,0,0,45*,-3,-3,-1
COP(=O)(OC)c1nc(-c2cccc3ccccc23)oc1NCc1ccccc1,-16,1,85*,-2,-3,-2
Cc1cccc(NC(=O)c2cc(-c3cc(C)cc(C)c3O)n[nH]2)c1,-2,2,2,11,31*,-1
Cc1ccc(O)c(NS(=O)(=O)c2cccc3nsnc23)c1,6,-11,-4,0,79*,-3
CCN1C(=O)/C(=C\N2CCCCCC2)SC1=S,-1,1,-3,-3,1,10
Cc1ccc(-n2cc(C(=O)c3ccc(N4CCN(C)CC4)cc3)nn2)cc1Cl,-2,7,-1,0,105*,2
Cc1ccc(-c2cc(Cc3ccccn3)c(=O)[nH]n2)cc1,2,-6,1,5,1,2
O=C(Nc1cccc(C(=O)N2CCOCC2)c1)c1ccccc1Cl,2,-12,3,1,1,-1
CC(C)CC1=C/C(=C/c2ccc(-c3ccccc3)o2)C(=O)O1,-35,53*,38*,29,-17,8
CN(C)c1cccc(C(=O)Nc2nnc(Cc3ccccc3)s2)c1,-8,-3,-1,-14,0,-1
C[C@@H]1CN([C@H](C)CO)C(=O)CCCn2cc(nn2)CO[C@H]1CN(C)S(=O)(=O)c1ccccc1,1,-7,-2,nt,-2,nt
Cc1ccc(C(C)(O)CS(=O)(=O)Cc2ccccc2Cl)cc1 (stereo not given),1,-1,1,6,-1,3
